Assay results from the RNAGym collection of RNA variant scans (doi:10.1126/science.aae0568).
Fewer inactive variants are shown than the library holds.

B1: tRNA (parent)
chain: GUUCCGUUGGCGUAAUGGUAACGCGUCUCCCUCCUAAGGAGAAGACUGCGGGUUCGAGUCCCGUACGGAACG

Variants of: B1
Test: yeast fitness relative to wild type (ratio to wild type); higher = fitter; tRNA-Arg(CCU), competitive growth, 37 C, YPD
Procedure, shortened: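 Gene amplicons from the start population and from each of six end populations were read by 100-nucleotide paired-end sequencing. Those end populations came from pooled Saccharomyces cerevisiae strains carrying tRNA-Arg(CCU) gene variants at the native locus, competed in YPD at 37°C for 24 hours. Fitness relative to wild type was worked out from changes in genotype frequencies. Genotypes needed ≥ 100 starting reads, and estimates < 0.5 were set to 0.5.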

Row | Variant | yeast fitness
1 | C11G C46G C62A | ≤ 0.5
2 | U54A C62U | 0.59
3 | C24A C46A A70C | 0.851
4 | G10C A14G A36U | ≤ 0.5
5 | C34U A42C A69C | ≤ 0.5
6 | G6C G41C A45G G63A C66G G67C | ≤ 0.5
7 | U53A G58U C61U C62A | ≤ 0.5
8 | C4G C11G C31U G41C U54G | 0.707
9 | C29G U54G | 0.563
10 | U3A U35G A43U A57C C62A C66A | ≤ 0.5
11 | G6C A20U C30G A65G A70U | 0.53
12 | C30G G63A | 0.641
13 | U2C G12A A15G C66U | 0.577
14 | U54C A57U C60A G68C | ≤ 0.5
15 | C24U U26A G68A | 0.604
16 | U13G C22U G44A | 0.641
17 | A36U A45C C49G G67A | 0.548
18 | C4A U32C C66U | 0.707
19 | G10A U26A G63A | ≤ 0.5
20 | U26C A37U U54A | ≤ 0.5
21 | C5G U8A G39A | ≤ 0.5

Row | Variant | yeast fitness
22 | U8C A45C A65C | ≤ 0.5
23 | A15U A36C G48C U59A C66U | ≤ 0.5
24 | A21C C24A C31A U47A | ≤ 0.5
25 | U8C G39C | 0.67
26 | A21U A40C G58C A65C C66G | 0.523
27 | C29U U59G C66U | 0.732
28 | G10C G12C G39A G50A A69U | ≤ 0.5
29 | C27G A43U U59G G68C | ≤ 0.5
30 | C46U C49U | 0.98
31 | G18C C62A G68C | ≤ 0.5
32 | A15U U16C G18C C29A A43G A45G C62G | ≤ 0.5
33 | U8C U19C C55G | ≤ 0.5
34 | G50C C66A | 0.657
35 | G12C G63A | 0.81
36 | G6A C60G A70C | 0.531
37 | C4G U28G C30A A43C C61G A65G | ≤ 0.5
38 | U3C G48C G67C | ≤ 0.5
39 | C5U U7C | 0.92
40 | C22A A69U | 0.843
41 | U28A C30A G67U | 0.642
42 | G6A C11A A45U U59G | ≤ 0.5

Row | Variant | yeast fitness
43 | A14G C22U C46G C60G | ≤ 0.5
44 | U2A A45C A65C | 0.764
45 | G6A C31G C55U | 0.537
46 | C4U U16A A20C U54A G67U | ≤ 0.5
47 | G6A A40G G41A A42G | ≤ 0.5
48 | A20U C29A C30U A36U | ≤ 0.5
49 | G9C G12A C62G G67A | 0.618
50 | A21U U64G A69G | ≤ 0.5
51 | G48C C60G | 0.719
52 | U28A C34U A45U C62A | ≤ 0.5
53 | C27A C49U | 0.826
54 | G9A U35C A42U G63A | ≤ 0.5
55 | G9C U19C C31G | 0.605
56 | C4U C31U G52C C61A | ≤ 0.5
57 | U16A C22U U28C U32C A42G C55G | ≤ 0.5
58 | C62A A65U C66U | ≤ 0.5
59 | U8C C27U G51A A57U | 0.541
60 | U8A G56U G67A A70C | ≤ 0.5
61 | U2C C34G | 0.62
62 | C27G G41A A57C C62A | ≤ 0.5
63 | C29A U35G C55G G68A A69C | ≤ 0.5

Row | Variant | yeast fitness
64 | U2C G10C A36C | 0.587
65 | U54A G56C | 0.691
66 | U2G C31U A70U | 0.772
67 | C4U C5U G9A G10A A15C C46A | 0.619
68 | A14G C29U G41A G63A | ≤ 0.5
69 | A21G G50A C55U | 0.533
70 | A15G G17A C33U G39C | 0.54
71 | U26A G44C C62U | 0.622
72 | C4A C11U A57C | ≤ 0.5
73 | U2A C31A A69U | 0.604
74 | A14C A20U C33U | ≤ 0.5
75 | G12A U28G C30U C61A A69U | 0.679
76 | U13A U28C A69C | 0.76
77 | G10A A70U | 0.894
78 | U19C A43U A69U | 1.09
79 | C11G C27U U32A G52A C60U A70C | ≤ 0.5
80 | C60A G67A | 0.679
81 | U16C C55A G67A A70G | ≤ 0.5
82 | G6A C46G | 0.937
83 | A14U U28A | 0.579
84 | A43U G63C | 0.589
